Screens as filed in PubChem BioAssay.
SMARCA2 act: SMARCA2 (BRM) function activators, primary screen, cell-based, luminescence, high throughput. MG213 cells, MMTV-luciferase reporter, dexamethasone, overnight. activation, % at 9.1 µM. 1% of 370,000 active; in the data active = activation above about 7.8%;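 also: 0% = vehicle wells and 100% = reference activator wells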
ARFGAP1 inh: inhibitors of rat ARFGAP1 GAP activity, primary screen, biochemical, fluorescence polarization, GDP tracer. ADP-ribosylation factor GTPase-activating protein 1 (Rattus norvegicus), Q62848. AID 651572, 2012. inhibition, % at 16.5 µM. 0.26% of 360,000 active. Arfgap1-stimulated ARF1 GTP hydrolysis, GDP FP detection;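 active = inhibition above a per-plate limit, mean inhibition of low control wells plus 3 SD, cut at about 25% in these data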;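 also: 0% = DMSO wells with enzyme and 100% = wells lacking Arfgap1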
Target sequence (Q62848 1-136 limits assumed): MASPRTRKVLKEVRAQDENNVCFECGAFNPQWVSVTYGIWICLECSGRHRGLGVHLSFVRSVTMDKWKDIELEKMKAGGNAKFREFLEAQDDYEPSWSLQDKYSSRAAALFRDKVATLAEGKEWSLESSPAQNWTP
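Assay system: purified rat His6-Arfgap1 residues 1-136 (GAP domain); Reagent: human Δ17 ARF1 bound to GTP; Dosing: 16.5 µM single point, 1.26% DMSO; Times: GTP hydrolysis reaction 2 h at 25 °C; Signal: FP, GDP Alexa 633 tracer displaced from anti-GDP antibody, 620/688 nm; Measure: % inhibition from polarization.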
esBAF inh: Bmi1 luciferase reporter increase in mESCs, primary screen, esBAF inhibitor project, mouse ES cells, Bmi1 luciferase knock-in, single point. 24 h; 100% = twice the neutral-well signal. 2% of 350,000 active. reporter increase, % at 12.5 µM; in the data active = activation above about 40%;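 also: 0% = median of the plate's neutral control wells and 100% = double that signal; a rise in the Bmi1 reporter signal indicates esBAF inhibition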
ASAP1 inh: inhibitors of human ASAP1 ArfGAP activity, primary screen, biochemical, fluorescence polarization | ASAP1-stimulated ARF1 GTP hydrolysis, GDP FP detection | Arf-GAP with SH3 domain, ANK repeat and PH domain-containing protein 1 (Homo sapiens), … | 0.19% of 360,000 active | inhibition, % at 16.5 µM | AID 624377, 2012; in the data active = inhibition above about 25%;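 also: 0% = vehicle with enzyme and substrate and 100% = no enzyme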
Target sequence (Q9ULH1 325-724 limits assumed): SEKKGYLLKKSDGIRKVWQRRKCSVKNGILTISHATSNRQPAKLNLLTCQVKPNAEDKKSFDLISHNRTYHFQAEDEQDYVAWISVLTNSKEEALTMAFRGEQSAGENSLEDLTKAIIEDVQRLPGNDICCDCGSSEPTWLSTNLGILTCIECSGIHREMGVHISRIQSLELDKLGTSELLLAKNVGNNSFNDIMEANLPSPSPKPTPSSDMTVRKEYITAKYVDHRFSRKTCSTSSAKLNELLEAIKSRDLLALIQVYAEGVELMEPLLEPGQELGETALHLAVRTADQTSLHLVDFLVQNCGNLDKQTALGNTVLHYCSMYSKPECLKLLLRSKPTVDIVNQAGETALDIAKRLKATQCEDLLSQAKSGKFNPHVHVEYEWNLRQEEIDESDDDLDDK
SMARCA2 act conf: SMARCA2 (BRM) function activators, confirmation, cell-based, luminescence, triplicate. activation, % at 9.1 µM. AID 652260, 2013. shares compounds with SMARCA2 act. 30% of 3,500 active. MG213 cells, MMTV-luciferase with dexamethasone, overnight; MG213 cells expressing E1A, Rb sequestered; DMSO wells 0%, reference activator 100%;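 active = activation above its plate's cutoff, the mean activation of tested wells plus 3 SD, cut at about 7.9% in these data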
VP16 Luc act: GAL4-VP16 luciferase reporter activation, counter-screen for SMARCA2 (BRM) activator project, cell-based, pG5luc, luminescence, high throughput; shares compounds with SMARCA2 act; HEK293 GAL4-VP16 pG5luc reporter; scaled: DMSO wells 0%, SAHA wells 100%; activation, % at 9.1 µM; 41% of 3,500 active; AID 686939, 2013;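 active = activation above the solvent-only control well mean plus 3 SD, averaged across control plates, cut at about 5.2% in these data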
* = called active by the depositor; ? = inconclusive; · = not tested or not shown. Compounds with a hit are over-represented: about 2.6% of the library has one in this group of screens.

SMILES	SMARCA2 act	ARFGAP1 inh	esBAF inh	ASAP1 inh	SMARCA2 act conf	VP16 Luc act
CN=C1S/C(=C\c2ccc(O)c(OC)c2)C(=O)N1C	8.9*	5	·	1	7	14*
Cc1cccc(NC(=O)CCC2CCN(C(=O)C3CC=CCC3)CC2)c1 (stereo not drawn)	-1	9	-3	4	·	·
C(=C\c1nc(N2CCCCCC2)c2ccccc2n1)/c1ccccc1	9.3*	0	·	3	2	3
COc1ccc(/C=N/Nc2ccc([N+](=O)[O-])cc2)cc1Cn1cc([N+](=O)[O-])cn1	3	3	18	6	·	·
O=C(COC(=O)CNC(=O)c1ccc(Cl)cc1Cl)NC(=O)NC1CCCCC1	5	-8	2	8	·	·
COc1cccc(C(=O)Nc2ccc3[nH]ncc3c2)c1	9.4*	8	0	-5	8.9*	15*
CCN(CC)CCN1C(=O)C(=O)/C(=C(/O)c2cnn(-c3ccccc3)c2C)C1c1ccc(C)o1 (stereo not drawn)	12*	20	?	-7	6	3
Cc1cc2ccccn2c1C(=O)Nc1cccc(Cl)c1	8.1*	9	·	2	5	3
COc1ccc(NC(=O)c2ccc3[nH]c(C)c(C)c3c2)cc1	18*	-3	58*	4	9.5*	4
CN(C)S(=O)(=O)N1CCC(Oc2cccc(C(=O)NC3CCCCCC3)c2)CC1	-4	-14	0	7	·	·
Cc1cc(C)nc(Nc2ccccc2Cl)n1	12*	3	-3	-4	2	1
CCOC(=O)c1ccc(N2Cc3ccccc3C2=N)cc1	12*	4	17	-5	11*	3
Cc1ccc(S(=O)(=O)Nc2ccc3c(c2)C(=O)N([C@H](C)CO)C[C@@H](C)[C@H](CN(C)C(=O)c2ccccc2)OCCCC[C@@H](C)O3)cc1	·	·	9	·	·	·
CCOC(=O)C1(C(F)(F)F)N=C(C(F)(F)F)Nc2ccccc21 (stereo not drawn)	9.8*	2	4	-1	-1	0
Cc1ccc(NC(=O)CNC(=O)c2cccc(C)c2)nc1	8.4*	10	9	-8	7	1
CC(=O)N(C)C[C@@H]1Oc2cc(-c3ccncc3)ccc2S(=O)(=O)N([C@H](C)CO)C[C@@H]1C	·	·	4	·	·	·
Cc1nc(-c2cccc(NC(=O)C3CCCCC3)c2)cs1	1	3	2	2	·	·
Cc1ccccc1-c1cnc2c(c1)C(=O)N([C@@H](C)CO)C[C@@H](C)[C@H](CN(C)Cc1cccnc1)O2	·	·	-5	·	·	·
CCOc1ccccc1-c1nc(-c2ccc(C)nc2OC)no1	8.8*	-7	69*	11	15*	8.0*
O=C(C[C@H]1C=C[C@@H](NC(=O)c2ccc3c(c2)OCO3)[C@H](CO)O1)NC1Cc2ccccc2C1	·	·	0	·	·	·
CNC[C@H]1Oc2ccc(NS(=O)(=O)c3ccc(F)cc3)cc2C(=O)N([C@H](C)CO)C[C@@H]1C	·	·	-4	·	·	·
O=C(c1ccccc1)c1ccc(N2CCOCC2)cc1	0	3	·	-11	·	·
COc1nc(-c2ccccc2)nnc1-c1ccccc1	11*	14	40	3	7	13*
CCOc1ccc(C(=O)Nc2nnc(NC(=S)Nc3ccccc3)s2)cc1	-2	4	32	11	·	·
O=C(Nc1cccc(C(F)(F)F)c1)C(=O)N1CCCCC1	9.5*	11	23	3	2	3
SMILES	SMARCA2 act	ARFGAP1 inh	esBAF inh	ASAP1 inh	SMARCA2 act conf	VP16 Luc act
COc1cccc(-c2nc(-c3ccccc3)no2)c1	8.8*	4	1	4	8.4*	14*
O=C(/C=C/c1cccnc1)c1ccc(F)c(F)c1	-1	-1	-1	-4	·	·
O=C(NCc1ccccn1)c1nnc(Cc2ccc(Cl)cc2)o1	9.6*	11	0	5	1	1
Cc1ccc(NC(=O)N2CCN(C(=O)c3ccco3)CC2)cc1Cl	-2	2	6	-9	·	·
O=C(Nc1ccc(F)cc1)N[C@@H]1C=C[C@H](CC(=O)N2CCCCC2)O[C@@H]1CO	·	·	1	·	·	·
CCCc1ccc(OCc2ccc(C(=O)N/N=C/c3cccnc3)o2)cc1	11*	2	39	2	6	18*
CN(C)CCNC(=O)c1ccc(COc2ccc(Cl)cc2Cl)cc1	8.0*	6	-6	7	10*	1
COC(=O)c1ccc(COc2ccccc2/C=C(\C#N)C(=O)Nc2ccc(C)cc2)cc1	8.2*	4	·	17	-3	14*
CS(=O)(=O)N(CC1CCC1)C[C@H]1N[C@@H](CO)[C@H]1c1ccccc1	·	·	-3	·	·	·
O=C(NCc1cccnc1)c1ccc([N+](=O)[O-])o1	3	5	-3	-9	·	·
COC(=O)[C@H]1[C@H](CO)[C@H]2Cn3c(ccc(/C=C/c4ccccc4)c3=O)[C@H]2N1CC1CCCCC1	·	·	8	·	·	·
CO[C@H]1CN(C)C(=O)c2cc(NC(=O)C3CCCCC3)ccc2OC[C@H](C)NC[C@@H]1C	·	·	3	·	·	·
CC(C)c1c(C(=O)Nc2ccccc2)c(-c2ccccc2)c(-c2ccc(F)cc2)n1CC[C@@H](O)C[C@@H](O)CC(=O)O	17*	4	-18	-5	13*	-1
CCN(CC)C(=S)SC1=CCS(=O)(=O)C1	-1	5	·	-11	·	·
COc1ccc(Nc2nc3cc(-c4sccc4C)sc3c(=O)n2C)cc1OC	9.3*	11	7	8	4	8.4*
C[C@H](CO)N1C[C@H](C)[C@@H](CN(C)Cc2ccncc2)OCCCC[C@H](C)Oc2ccc(NC(=O)c3ccccc3)cc2C1=O	·	·	1	·	·	·
Oc1cccc(Nc2ncnc3ccccc23)c1	8.1*	14	·	9	1	1
O=C(Nc1ccccc1)Nc1nccs1	9.0*	-5	·	4	4	3
O=C(Nc1ccc(F)cc1)N[C@@H]1CC[C@H](CCNS(=O)(=O)c2ccccc2F)O[C@@H]1CO	·	·	5	·	·	·
CC=Cc1ccc2n(c1=O)C[C@@H]1[C@@H](CO)[C@H](C(=O)NCC)N(Cc3ccccc3Cl)[C@H]21 (mixture of isomers)	·	·	-1	·	·	·
COc1cccc(CC(=O)Nc2ccc(S(=O)(=O)Nc3nccs3)cc2)c1	8.4*	0	7	-2	-2	2
COC(=O)N(C)C[C@@H]1OCc2ccccc2-c2c(n(C)c3ccccc23)C(=O)N([C@H](C)CO)C[C@H]1C	·	·	-5	·	·	·
